Data as given in ChEMBL document CHEMBL1138780, “Synthesis and conformational analysis of a non-amidine factor Xa inhibitor that incorporates 5-methyl-4,5,6,7-tetrahydrothiazolo[5,4-c]pyridine as S4 binding element” (J Med Chem, 2004).

Legend:
Coagulation factor X = Coagulation factor X (Homo sapiens, UniProt P00742); test: Inhibitory concentration against Coagulation factor X
Rattus norvegicus = species on record: Rattus norvegicus; test: Anticoagulant activity in vitro was evaluated by prolongation rate of prothrombin time; type: functional
[1] = Anticoagulant activity in vitro was evaluated with plasma clotting time doubling concentration for prothrombin time; type: functional, Homo sapiens
Prothrombin = Prothrombin (Homo sapiens, UniProt P00734); test: Concentration required to inhibit thrombin activity by 50%
[2] = molecular target: Coagulation factor X (Rattus norvegicus) (UniProt Q63207); test: Ex-vivo inhibitory activity against factor Xa of rat blood after 3h of peroral administration of 30 mg/kg; type: organism-based; design: dose 30 mg/kg; conditions: at 30 mg/kg
Procedure, shortened: (§1)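 Fasted male Wistar rats received compound orally by stomach tube in 0.5% methylcellulose; controls got vehicle. Under halothane anesthesia, citrated blood was drawn at the stated time and platelet-poor plasma prepared. Plasma anti-fXa activity was measured chromogenically in Tris/NaCl/BSA buffer, pH 7.4, as 1 − sample OD/min ÷ control OD/min.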

[3] = molecular target: Coagulation factor X (Rattus norvegicus) (UniProt Q63207); test: Ex-vivo inhibitory activity against factor Xa of rat blood after 1 hr of peroral administration of 30 mg/kg; type: organism-based; design: dose 30 mg/kg; conditions: at 30 mg/kg; procedure, shortened: as §1
[4] = molecular target: Coagulation factor X (Rattus norvegicus) (UniProt Q63207); test: Ex-vivo inhibitory activity against factor Xa of rat blood after 6 hr of peroral administration of 30 mg/kg; type: organism-based; design: dose 30 mg/kg; conditions: at 30 mg/kg; procedure, shortened: as §1

Chain of Coagulation factor X (P00742 41-179 limits assumed): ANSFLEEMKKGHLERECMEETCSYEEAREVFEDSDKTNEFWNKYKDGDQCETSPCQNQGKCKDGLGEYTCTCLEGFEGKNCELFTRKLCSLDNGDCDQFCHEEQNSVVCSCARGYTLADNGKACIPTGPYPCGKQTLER
Chain of Coagulation factor X (P00742 235-488 limits assumed): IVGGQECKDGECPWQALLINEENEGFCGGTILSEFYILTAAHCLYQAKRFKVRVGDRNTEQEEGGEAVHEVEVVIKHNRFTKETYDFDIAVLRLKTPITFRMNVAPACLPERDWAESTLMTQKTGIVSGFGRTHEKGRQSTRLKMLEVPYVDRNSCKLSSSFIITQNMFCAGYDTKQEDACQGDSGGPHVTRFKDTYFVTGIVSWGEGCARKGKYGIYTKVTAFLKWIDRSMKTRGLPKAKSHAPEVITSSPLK
Chain of Coagulation factor X (Rattus norvegicus) (Q63207 41-180 limits assumed): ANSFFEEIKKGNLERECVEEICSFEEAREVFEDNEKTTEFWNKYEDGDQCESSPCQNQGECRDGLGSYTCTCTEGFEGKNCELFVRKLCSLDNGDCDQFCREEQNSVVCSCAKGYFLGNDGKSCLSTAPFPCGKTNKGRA
Chain of Coagulation factor X (Rattus norvegicus) (Q63207 232-482 limits assumed): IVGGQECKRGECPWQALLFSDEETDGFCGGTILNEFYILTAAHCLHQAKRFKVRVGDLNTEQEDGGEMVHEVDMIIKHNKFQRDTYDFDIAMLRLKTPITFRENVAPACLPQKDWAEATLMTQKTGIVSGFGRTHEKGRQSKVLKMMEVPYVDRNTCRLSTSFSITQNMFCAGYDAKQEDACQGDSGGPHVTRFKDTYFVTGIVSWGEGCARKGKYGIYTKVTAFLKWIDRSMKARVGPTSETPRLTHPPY

Row | Structure (SMILES) | IC50 (Coagulation factor X) [nM] | Anticoagulant activity (Rattus norvegicus) [µM] | Anticoagulant activity [1] [µM] | also measured
1 | CN1CCc2nc(C(=O)N3CCN(S(=O)(=O)c4ccc5cc(Cl)ccc5c4)CC3)ccc2C1 | 2200 |  |  | 
2 | CN1CCc2nc(C(=O)N3CCN(S(=O)(=O)c4ccc5cc(Cl)ccc5c4)CC3C(N)=O)sc2C1 (configuration not stated) |  | 14 | 4.4 | IC50 (Prothrombin): 1000 nM; inhibition [2]: 55.8%; inhibition [3]: 67.4%; inhibition [4]: 24.7%
3 | O=C(c1nc2c(s1)CNCC2)N1CCN(S(=O)(=O)c2ccc3cc(Cl)ccc3c2)CC1 |  | 16.1 | 11.2 | IC50 (Prothrombin): 2900 nM
4 | O=C(c1cc2c([nH]1)CCNC2)N1CCN(S(=O)(=O)c2ccc3cc(Cl)ccc3c2)CC1 | 6200 |  |  | 
5 | CN1CCc2cc(C(=O)N3CCN(S(=O)(=O)c4ccc5cc(Cl)ccc5c4)CC3)oc2C1 | 550 |  |  | 
6 | O=C(c1ccc2c(n1)CCNC2)N1CCN(S(=O)(=O)c2ccc3cc(Cl)ccc3c2)CC1 | 920 |  |  | 
7 | CN1CCc2nc(C(=O)N3CCN(S(=O)(=O)c4ccc5cc(Cl)ccc5c4)CC3)sc2C1 |  | 10 | 6 | IC50 (Prothrombin): 560 nM
8 | O=C(c1ccc2c(c1)CCNC2)N1CCN(S(=O)(=O)c2ccc3cc(Cl)ccc3c2)CC1 | 640 |  |  | 

Second part, led by results:

Row | IC50 (Coagulation factor X) [nM] | Structure (SMILES) | Anticoagulant activity (Rattus norvegicus) [µM] | Anticoagulant activity [1] [µM] | also measured
9 | 320 | CN1CCc2[nH]c(C(=O)N3CCN(S(=O)(=O)c4ccc5cc(Cl)ccc5c4)CC3)cc2C1 |  |  | 
10 | 83 | NC(=O)C1CN(S(=O)(=O)c2ccc3cc(Cl)ccc3c2)CCN1C(=O)c1nc2c(s1)CNCC2 (configuration not stated) | 28.8 | 9.7 | 
11 | 110 | CCN1CCc2nc(C(=O)N3CCN(S(=O)(=O)c4ccc5cc(Cl)ccc5c4)CC3C(N)=O)sc2C1 (configuration not stated) | 14.6 | 7.2 | 
12 | 160 | O=C(c1cc2c(s1)CNCC2)N1CCN(S(=O)(=O)c2ccc3cc(Cl)ccc3c2)CC1 |  |  | 
13 | 105 | CN1CCc2cc(C(=O)N3CCN(S(=O)(=O)c4ccc5cc(Cl)ccc5c4)CC3)sc2C1 |  |  | 
14 | 210 | CN1CCc2sc(C(=O)N3CCN(S(=O)(=O)c4ccc5cc(Cl)ccc5c4)CC3)nc2C1 |  |  | 
15 | 80 | CC(C)N1CCc2nc(C(=O)N3CCN(S(=O)(=O)c4ccc5cc(Cl)ccc5c4)CC3C(N)=O)sc2C1 (configuration not stated) | 17.5 | 6.6 | 
16 | 190 | CN1CCc2sc(C(=O)N3CCN(S(=O)(=O)c4ccc5cc(Cl)ccc5c4)CC3)cc2C1 |  |  | 
17 | 270 | O=C(c1cc2c(s1)CCNC2)N1CCN(S(=O)(=O)c2ccc3cc(Cl)ccc3c2)CC1 |  |  | 
